Test results taken from ChEMBL document CHEMBL5724801, “EUbOPEN Chemogenomics Library - Multiplex” (2024).
Values joined by “and” are separate entries in the source; they are usually repeats but may differ in a detail not shown here. Equal values may be shown once.

System: Fibroblast
Test: Multiplex assay against human fibroblast
Format: toxicity, cell-based
Outline: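 Values for tubulin, mitochondrial-mass and membrane-permeability phenotypes are per cents of cells with healthy nuclei. These cells were identified by CellPathfinder machine-learning gating of live cells that had been stained at seeding with Hoechst33342, BioTracker Green Microtubule Cytoskeleton Dye, MitoTracker Red and Annexin V Alexa Fluor 680 and imaged on a CQ1 microscope at 37°C and 5% CO2 after compound addition. The gating first set Hoechst high-intensity objects apart from normal cells, then split normal cells into healthy, pyknosed or fragmented nuclei, and pyknosed cells into mitotic or apoptotic.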

[1] = 12 h, 1 µM, compound concentration 1 uM
[2] = 12 h, 10 µM, compound concentration 10 uM
[3] = 24 h, 1 µM, compound concentration 1 uM
[4] = 24 h, 10 µM, compound concentration 10 uM
[5] = 48 h, 1 µM, compound concentration 1 uM
[6] = 48 h, 10 µM, compound concentration 10 uM

COCCNc1cc(NC(=O)N2CCCc3cc(CN4CCOCC4=O)c(C=O)nc32)ncc1C#N
Population Fragmented Nuclei (%) [1]: 9.19% and 4.72% | Population Healthy Nuclei (%) [1]: 62.7% and 77.36% | Population Hoechst High Intensity Objects (%) [1]: 0% | Population Membrane Permeable-Phenotype (%) [1]: 4.31% and 4.27% | Population Mitochondria Different-Phenotype (%) [1]: 4.31% and 6.71% | Population Mitotic Cells (%) [1]: 92.31% and 76.32% | Population Normal (%) [1]: 100% | Population Pyknosed Nuclei (%) [1]: 28.11% and 17.92% | Population Tubulin-Different-Phenotype (%) [1]: 12.07% and 18.29% | Total Cell Count [1]: 185 and 212 | Population Apoptotic (%) [2]: 11.11% and 16.67% | Population Fragmented Nuclei (%) [2]: 13.02% and 4.35% | Population Healthy Nuclei (%) [2]: 54.17% and 72.83% | Population Hoechst High Intensity Objects (%) [2]: 0% and 0.54% | Population Membrane Permeable-Phenotype (%) [2]: 9.62% and 8.21% | Population Mitochondria Different-Phenotype (%) [2]: 20.19% and 13.43% | Population Mitotic Cells (%) [2]: 88.89% and 83.33% | Population Normal (%) [2]: 100% and 99.46% | Population Pyknosed Nuclei (%) [2]: 32.81% and 22.83% | Population Tubulin-Different-Phenotype (%) [2]: 43.27% and 48.51% | Total Cell Count [2]: 192 and 185 | Population Fragmented Nuclei (%) [3]: 7.46% and 3.69% | Population Healthy Nuclei (%) [3]: 72.64% and 83.41% | Population Hoechst High Intensity Objects (%) [3]: 0% | Population Membrane Permeable-Phenotype (%) [3]: 4.79% and 2.76% | Population Mitochondria Different-Phenotype (%) [3]: 2.05% and 5.52% | Population Mitotic Cells (%) [3]: 95% and 78.57% | Population Normal (%) [3]: 100% | Population Pyknosed Nuclei (%) [3]: 19.9% and 12.9% | Population Tubulin-Different-Phenotype (%) [3]: 10.27% and 12.15% | Total Cell Count [3]: 201 and 217 | Population Apoptotic (%) [4]: 26.32% and 30% | Population Fragmented Nuclei (%) [4]: 10.14% and 8.42% | Population Healthy Nuclei (%) [4]: 71.5% and 70.53% | Population Hoechst High Intensity Objects (%) [4]: 0% | Population Membrane Permeable-Phenotype (%) [4]: 12.84% and 7.46% | Population Mitochondria Different-Phenotype (%) [4]: 15.54% and 15.67% | Population Mitotic Cells (%) [4]: 73.68% and 70% | Population Normal (%) [4]: 100% | Population Pyknosed Nuclei (%) [4]: 18.36% and 21.05% | Population Tubulin-Different-Phenotype (%) [4]: 43.24% and 50.75% | Total Cell Count [4]: 207 and 190 | Population Apoptotic (%) [5]: 15.38% and 26.32% | Population Fragmented Nuclei (%) [5]: 7.73% and 4.91% | Population Healthy Nuclei (%) [5]: 86.7% and 86.61% | Population Hoechst High Intensity Objects (%) [5]: 0% | Population Membrane Permeable-Phenotype (%) [5]: 1.49% and 2.58% | Population Mitochondria Different-Phenotype (%) [5]: 7.92% and 1.03% | Population Mitotic Cells (%) [5]: 84.62% and 73.68% | Population Normal (%) [5]: 100% | Population Pyknosed Nuclei (%) [5]: 5.58% and 8.48% | Population Tubulin-Different-Phenotype (%) [5]: 5.45% and 12.89% | Total Cell Count [5]: 233 and 224 | Population Apoptotic (%) [6]: 25% and 38.46% | Population Fragmented Nuclei (%) [6]: 13.64% and 8.2% | Population Healthy Nuclei (%) [6]: 79.09% and 84.7% | Population Hoechst High Intensity Objects (%) [6]: 0% | Population Membrane Permeable-Phenotype (%) [6]: 4.02% and 7.74% | Population Mitotic Cells (%) [6]: 75% and 61.54% | Population Normal (%) [6]: 100% | Population Pyknosed Nuclei (%) [6]: 7.27% and 7.1% | Population Tubulin-Different-Phenotype (%) [6]: 24.71% and 43.87% | Total Cell Count [6]: 220 and 183
